Laboratory results as given in ChEMBL document CHEMBL1671846, “Discovery of a potent and short-acting oral calcilytic with a pulsatile secretion of parathyroid hormone” (ACS Med Chem Lett, 2011).
The source made the active and inactive calls. The calls are words filed in the database; no cut-off is given here.

Assays:
[1] = tested on: Rattus norvegicus; experiment: Antiosteoporotic activity in rat assessed as increase of serum parathyroid hormone level at 30 mg/kg, po after 15 to 30 mins relative to control; assay type: functional
Outline: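 Rats (n = 5) dosed orally. Serum PTH 1−34 measured, and the peak increase (Δ), taken at 15 or 30 min after dosing, compared with levels in vehicle-treated control rats.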

[2] = target: T1, Extracellular calcium-sensing receptor (Homo sapiens, UniProt P41180); experiment: Antagonist activity at human CaSR expressed in rat PC12h cells by reporter gene assay; assay type: functional, cell-based, PC-12
T1 sequence (P41180 whole entry): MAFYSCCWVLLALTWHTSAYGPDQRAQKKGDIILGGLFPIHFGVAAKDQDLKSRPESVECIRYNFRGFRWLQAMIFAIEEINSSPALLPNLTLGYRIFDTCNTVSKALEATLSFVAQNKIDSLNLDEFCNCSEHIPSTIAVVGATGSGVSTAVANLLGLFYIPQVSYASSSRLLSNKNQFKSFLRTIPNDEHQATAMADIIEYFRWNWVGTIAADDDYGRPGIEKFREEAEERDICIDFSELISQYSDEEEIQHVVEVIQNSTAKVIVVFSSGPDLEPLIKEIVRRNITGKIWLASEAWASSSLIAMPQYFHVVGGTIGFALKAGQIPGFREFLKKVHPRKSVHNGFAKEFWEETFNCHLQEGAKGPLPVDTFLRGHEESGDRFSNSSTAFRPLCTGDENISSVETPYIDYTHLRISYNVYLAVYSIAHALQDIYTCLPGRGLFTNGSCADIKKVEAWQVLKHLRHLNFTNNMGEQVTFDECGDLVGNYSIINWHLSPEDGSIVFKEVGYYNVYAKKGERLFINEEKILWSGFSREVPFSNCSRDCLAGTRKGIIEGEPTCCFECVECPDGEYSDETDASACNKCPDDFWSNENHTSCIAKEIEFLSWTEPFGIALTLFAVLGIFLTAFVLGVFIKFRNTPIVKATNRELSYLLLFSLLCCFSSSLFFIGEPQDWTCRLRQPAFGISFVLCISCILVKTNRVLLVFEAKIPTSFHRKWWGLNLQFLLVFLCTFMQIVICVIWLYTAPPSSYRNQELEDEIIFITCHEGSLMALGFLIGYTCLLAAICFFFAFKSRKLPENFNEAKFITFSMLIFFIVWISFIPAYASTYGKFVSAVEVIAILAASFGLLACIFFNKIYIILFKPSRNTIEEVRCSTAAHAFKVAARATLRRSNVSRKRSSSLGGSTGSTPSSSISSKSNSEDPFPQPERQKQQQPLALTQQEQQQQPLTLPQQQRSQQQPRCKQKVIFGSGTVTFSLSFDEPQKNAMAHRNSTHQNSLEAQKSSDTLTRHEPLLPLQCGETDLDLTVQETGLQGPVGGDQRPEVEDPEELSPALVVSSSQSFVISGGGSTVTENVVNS
Outline: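 Human CaSR antagonism measured by reporter gene assay in PC12h cells. Values are means of three experiments.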

[3] = target: Cytochrome P450 2D6 (Homo sapiens, UniProt P10635); experiment: Inhibition of CYP2D6; assay type: ADME
[4] = tested on: Rattus norvegicus; experiment: Antiosteoporotic activity in rat assessed as increase of serum parathyroid hormone level at 3 mg/kg, po after 15 to 30 mins relative to control; assay type: functional
Outline: (§1)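 Rats (n = 5) dosed orally. Serum PTH 1−34 peak increase (Δ) measured at 15 or 30 min and compared with vehicle-treated controls. Scored against the peak given by a 30 mg/kg oral reference aminopropandiol calcilytic: ++ >80%, + 50−80%, below that <50%.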

[5] = tested on: Rattus norvegicus; experiment: Antiosteoporotic activity in rat assessed as increase of serum parathyroid hormone level at 1 mg/kg, po after 15 to 30 mins relative to control; assay type: functional; outline: as §1
[6] = tested on: Rattus norvegicus; experiment: Antiosteoporotic activity in rat assessed as increase of serum parathyroid hormone level at 10 mg/kg, po after 15 to 30 mins relative to control; assay type: functional; outline: as §1
[7] = tested on: Rattus norvegicus; experiment: Antiosteoporotic activity in po dosed rat assessed as increase of serum parathyroid hormone level after 15 to 30 mins; assay type: functional, organism-based; outline: as §1
[8] = target: Beta-2 adrenergic receptor (Homo sapiens, UniProt P07550); experiment: Inhibition of beta2 adrenergic receptor
[9] = Oral bioavailability in rat at 1 mg/kg; assay type: ADME, organism-based; conditions: in vivo, read-out: Activity
[10] = Tmax in rat at 1 mg/kg, po; assay type: ADME, organism-based; design: dose 1 mg/kg, route oral; conditions: in vivo
[11] = Cmax in rat at 1 mg/kg, po; assay type: ADME, organism-based; design: dose 1 mg/kg, route oral; conditions: in vivo
[12] = Inhibition of alpha2 adrenergic receptor up to 10 uM
[13] = tested on: Rattus norvegicus; experiment: Antiosteoporotic activity in rat assessed as increase of serum parathyroid hormone level at 3 mg/kg, po after 15 mins; assay type: functional, organism-based; design: dose 3 mg/kg
Outline: (§2)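 Time course in rats (n = 5) after oral dosing of the hemisulfate salt. Serum PTH 1−34 levels followed over time, expressed as mean ± standard deviation.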

[14] = Half life in rat at 1 mg/kg, po; assay type: ADME, organism-based; design: dose 1 mg/kg, route oral; conditions: in vivo
[15] = tested on: Rattus norvegicus; experiment: Antiosteoporotic activity in rat assessed as increase of serum parathyroid hormone level at 3 mg/kg, po after 2 hrs; assay type: functional, organism-based; design: dose 3 mg/kg; outline: as §2
[16] = target: D(1A) dopamine receptor (Homo sapiens) (UniProt P21728); experiment: Inhibition of dopamine D1 receptor up to 10 uM
[17] = Inhibition of serotonin receptor up to 10 uM

Chain of Cytochrome P450 2D6 (P10635 whole entry): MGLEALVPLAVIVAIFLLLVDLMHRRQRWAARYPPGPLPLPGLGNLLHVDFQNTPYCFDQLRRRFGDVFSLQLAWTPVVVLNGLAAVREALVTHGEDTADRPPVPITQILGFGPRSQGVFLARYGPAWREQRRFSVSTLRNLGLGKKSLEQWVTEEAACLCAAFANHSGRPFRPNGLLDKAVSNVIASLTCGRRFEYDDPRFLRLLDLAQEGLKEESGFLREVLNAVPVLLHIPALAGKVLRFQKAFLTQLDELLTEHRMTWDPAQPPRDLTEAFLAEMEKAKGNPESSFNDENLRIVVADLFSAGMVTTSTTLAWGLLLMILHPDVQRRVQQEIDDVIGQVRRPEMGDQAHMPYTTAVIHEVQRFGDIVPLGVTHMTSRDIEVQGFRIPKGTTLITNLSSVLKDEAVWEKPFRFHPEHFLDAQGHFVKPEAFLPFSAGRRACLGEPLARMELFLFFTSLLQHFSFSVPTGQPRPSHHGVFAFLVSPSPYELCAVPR
Chain of Beta-2 adrenergic receptor (P07550 whole entry): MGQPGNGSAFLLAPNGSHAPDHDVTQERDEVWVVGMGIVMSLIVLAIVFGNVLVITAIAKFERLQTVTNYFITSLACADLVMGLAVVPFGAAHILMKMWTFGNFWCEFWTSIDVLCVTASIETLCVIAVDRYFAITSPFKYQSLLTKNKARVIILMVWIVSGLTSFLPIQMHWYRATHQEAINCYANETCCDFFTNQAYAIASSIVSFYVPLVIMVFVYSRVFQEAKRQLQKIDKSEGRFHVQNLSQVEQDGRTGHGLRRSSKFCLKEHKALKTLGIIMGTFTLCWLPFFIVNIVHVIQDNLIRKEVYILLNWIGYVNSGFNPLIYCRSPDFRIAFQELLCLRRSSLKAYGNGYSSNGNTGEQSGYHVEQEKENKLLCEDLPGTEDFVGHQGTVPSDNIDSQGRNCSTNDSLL
Chain of D(1A) dopamine receptor (Homo sapiens) (P21728 whole entry): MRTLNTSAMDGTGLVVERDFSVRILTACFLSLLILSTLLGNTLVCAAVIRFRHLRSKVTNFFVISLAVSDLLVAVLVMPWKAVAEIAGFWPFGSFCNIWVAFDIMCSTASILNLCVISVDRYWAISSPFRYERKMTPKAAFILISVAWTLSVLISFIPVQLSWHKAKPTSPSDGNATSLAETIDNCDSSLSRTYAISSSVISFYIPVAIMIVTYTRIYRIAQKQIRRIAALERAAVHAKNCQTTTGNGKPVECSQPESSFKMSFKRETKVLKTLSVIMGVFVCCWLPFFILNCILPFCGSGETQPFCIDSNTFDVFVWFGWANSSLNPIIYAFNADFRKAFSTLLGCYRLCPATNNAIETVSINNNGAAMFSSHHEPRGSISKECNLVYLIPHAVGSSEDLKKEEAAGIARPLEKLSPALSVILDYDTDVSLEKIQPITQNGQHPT

IC50 [2] [nM] | IC50 [3] [nM] | SMILES | Activity [4] [%] | also measured
 |  | Cc1ccccc1[C@H](OC[C@H](O)CNC(C)(C)Cc1ccc2ccccc2c1)C1CC1 |  | fold change (FC) [1]: 2
18 | 1200 | CC(C)(Cc1ccc2ccccc2c1)NC[C@@H](O)CO[C@@H](c1ccccc1CO)C1CC1 |  | 
2200 |  | C[C@@H](OC[C@H](O)CNC(C)(C)Cc1ccc2ccccc2c1)c1ccccc1CC(=O)O |  | 
24 |  | C[C@@H](OC[C@H](O)CNC(C)(C)Cc1ccc2ccccc2c1)c1ccccc1CCC(=O)O | 50 | 
4 | > 10000 | C[C@@H](OC[C@H](O)CNC(C)(C)Cc1ccc2ccccc2c1)c1ccccc1-c1ccc(C(=O)O)cc1 | 50 | Activity [5]: <50%; Activity [6]: >80%
23 |  | C[C@@H](OC[C@H](O)CNC(C)(C)Cc1ccc(Cl)c(F)c1)c1ccccc1-c1ccc(C(=O)O)cc1 | >80 | Activity [5]: 50%
5 |  | Cc1cc(-c2ccccc2[C@@H](C)OC[C@H](O)CNC(C)(C)Cc2ccc3ccccc3c2)ccc1C(=O)O | >80 | Activity [5]: <50%
> 3000 | > 10000 | CC(C)(Cc1ccc2ccccc2c1)NC[C@@H](O)COC(c1ccccc1C(=O)O)C1CC1 (mixture of isomers) |  | 
960 | > 10000 | CC(C)(Cc1ccc2ccccc2c1)NC[C@@H](O)COC(c1cccc(C(=O)O)c1)C1CC1 (mixture of isomers) |  | 
> 3000 |  | CC(C)(Cc1ccc2ccccc2c1)NC[C@@H](O)COC(c1ccc(C(=O)O)cc1)C1CC1 (mixture of isomers) |  | 
> 3000 |  | CC(OC[C@H](O)CNC(C)(C)Cc1ccc2ccccc2c1)c1ccccc1C(=O)O (mixture of isomers) |  | 
1500 |  | CC(OC[C@H](O)CNC(C)(C)Cc1ccc2ccccc2c1)c1ccc(-c2ccc(C(=O)O)cc2)cc1 (mixture of isomers) |  | 
18 |  | CC(OC[C@H](O)CNC(C)(C)Cc1ccc2ccccc2c1)c1cccc(-c2ccc(C(=O)O)cc2)c1 (mixture of isomers) |  | 
11 |  | CC(OC[C@H](O)CNC(C)(C)Cc1ccc2ccccc2c1)c1ccccc1-c1ccc(C(=O)O)cc1 (mixture of isomers) |  | 
12 | 11000 | Cc1cc(-c2ccccc2[C@@H](C)OC[C@H](O)CNC(C)(C)Cc2ccc(Cl)c(F)c2)ccc1C(=O)O [ENCALERET] | >80 | Activity [7]: Dose-dependent effect; IC50 [8]: 1700 nM; Activity [5]: >80%; bioavailability [9]: 64%; Tmax [10]: 0.5 h; Cmax [11]: 475 ng/mL; Activity [12]: inactive; Activity [13]: Active; half-life [14]: 1.8 h; Activity [6]: >80%; Activity [15]: inactive; Activity [16]: inactive; Activity [17]: inactive
